{"source": "the RNAGym collection of RNA variant scans (doi:10.1038/nmeth.2970)", "parents": {"B1": {"name": "NELF-E aptamer (parent)", "chain": "CCCAACGACUGCCGAGCGAGAUUACGCUUGAGCGCCCCACUGAGGAUGCCCACGGGCGAUUGGGGCACGG"}}, "data": [{"variants_of": "B1", "test": "HiTS-RAP", "conditions": "with NELF-E (Drosophila)", "method_in_brief": "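Kd came from weighted Hill fits to the first binding curve, with intensities normalised to sequencing intensity and averaged per sequence, keeping only fits whose variance was below 1,000,000. That curve was imaged on an Illumina GAIIx flowcell, where sequenced aptamer DNA templates with a T7 promoter and ter site had been transcribed in situ by T7 RNA polymerase and halted by GST-Tus (30 minutes, 37°C). Before each image, clusters equilibrated for 30 minutes at room temperature with NELF-E-mOrange at 0.064 to 1000 nM in HEPES binding buffer.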", "units": {"Kd": "nM"}, "values": [{"variant": "G26U C27G", "Kd": 4.95}, {"variant": "U29G A46G", "Kd": 22.4}, {"variant": "U29G A46U", "Kd": 77.8}, {"variant": "A24G A59G", "Kd": 36.5}, {"variant": "U23G C27U", "Kd": 4.59}, {"variant": "U29G C38U", "Kd": 8.13}, {"variant": "U23G U61A", "Kd": 31}, {"variant": "U23G U61C", "Kd": 67.8}, {"variant": "U23G U61G", "Kd": 6.91}, {"variant": "G26A U29G", "Kd": 5.28}, {"variant": "U22G U61G", "Kd": 9.56}, {"variant": "U22G U61A", "Kd": 29.9}, {"variant": "U23G G30A", "Kd": 4.6}, {"variant": "U23G G30U", "Kd": 7.41}, {"variant": "U29C C66U", "Kd": 5.81}, {"variant": "U28C U29G", "Kd": 8.69}, {"variant": "U28G U41G", "Kd": 5.18}, {"variant": "U23G G65A", "Kd": 4.87}, {"variant": "U23G G65U", "Kd": 6.65}, {"variant": "A24U U41G", "Kd": 6.61}, {"variant": "U29G G58U", "Kd": 8.12}, {"variant": "A24G U29C", "Kd": 4.85}, {"variant": "A24G U29A", "Kd": 4.42}, {"variant": "A24G U29G", "Kd": 5.84}, {"variant": "U29G C50U", "Kd": 15.4}, {"variant": "G26U", "Kd": 5.53}, {"variant": "G26C", "Kd": 13.8}, {"variant": "G26A", "Kd": 4.05}, {"variant": "U23G G44U", "Kd": 6.93}, {"variant": "U23G G44A", "Kd": 68.6}, {"variant": "U29G G65A", "Kd": 4.59}, {"variant": "U29G G65U", "Kd": 6.57}, {"variant": "U29A A31U", "Kd": 4.6}, {"variant": "U29A A31G", "Kd": 5.67}, {"variant": "U23G C53G", "Kd": 7.15}, {"variant": "U23G C53A", "Kd": 6.72}, {"variant": "U23G C53U", "Kd": 4.17}, {"variant": "A24G U47G", "Kd": 7.22}, {"variant": "A24G U47A", "Kd": 13}, {"variant": "A24G G48A", "Kd": 14.2}, {"variant": "U23G C51U", "Kd": 7.2}, {"variant": "U23G C51G", "Kd": 5.33}, {"variant": "A24G G56U", "Kd": 8.45}, {"variant": "A24G G56A", "Kd": 11.9}, {"variant": "U28C U61A", "Kd": 43.5}, {"variant": "U23G G45A", "Kd": 19.3}, {"variant": "U23G G45U", "Kd": 6.11}, {"variant": "C25A", "Kd": 4.89}, {"variant": "C25G", "Kd": 5.2}, {"variant": "C25U", "Kd": 5.19}, {"variant": "A24G G42A", "Kd": 56}, {"variant": "U29G G32A", "Kd": 5.37}, {"variant": "U23G A43U", "Kd": 85.7}, {"variant": "U23G A43G", "Kd": 25.1}, {"variant": "U23G C33U", "Kd": 6.01}, {"variant": "U23G C33G", "Kd": 8.04}, {"variant": "U23G C33A", "Kd": 5.51}, {"variant": "U29G A39C", "Kd": 24.7}, {"variant": "U29G A39U", "Kd": 26.4}, {"variant": "U29G A39G", "Kd": 7.69}, {"variant": "G26C C27G", "Kd": 3.95}, {"variant": "U23G G58U", "Kd": 15.1}, {"variant": "A24G A46G", "Kd": 11.5}, {"variant": "A24G A46U", "Kd": 58.5}, {"variant": "U22G U47A", "Kd": 11.3}, {"variant": "U22G U47G", "Kd": 7.29}, {"variant": "U23G C36G", "Kd": 5.58}, {"variant": "U23G C36U", "Kd": 8.06}, {"variant": "U23G C36A", "Kd": 8.43}, {"variant": "A24G C50U", "Kd": 9.69}, {"variant": "U29G G45A", "Kd": 74.1}, {"variant": "U29G G45U", "Kd": 5.6}, {"variant": "U29A C37U", "Kd": 7.5}, {"variant": "U29G A59G", "Kd": 50.9}, {"variant": "U29G A59U", "Kd": 23.9}, {"variant": "A24G G26U", "Kd": 6.2}, {"variant": "A24G G26A", "Kd": 5.08}, {"variant": "U29G U47A", "Kd": 11.1}, {"variant": "U29G U47G", "Kd": 6.21}, {"variant": "U22G U41A", "Kd": 81.8}, {"variant": "U22G U41G", "Kd": 5.36}, {"variant": "U22G U41C", "Kd": 74.5}, {"variant": "A24G C25U", "Kd": 6.02}, {"variant": "U23C", "Kd": 4.16}, {"variant": "U23A", "Kd": 5.15}, {"variant": "U23G", "Kd": 4.99}, {"variant": "G26U U41G", "Kd": 6.71}, {"variant": "A24G G65U", "Kd": 6}, {"variant": "A24G G65A", "Kd": 5.2}, {"variant": "U29G G54U", "Kd": 6.72}, {"variant": "U29G G54A", "Kd": 13.1}, {"variant": "G26A A67G", "Kd": 4.9}, {"variant": "U28C A59G", "Kd": 113}, {"variant": "A24U", "Kd": 5.93}, {"variant": "A24G", "Kd": 5.47}, {"variant": "A24C", "Kd": 5.86}, {"variant": "A24G C57U", "Kd": 6.3}, {"variant": "U23G G64U", "Kd": 6.13}, {"variant": "U23G G64C", "Kd": 6.24}, {"variant": "U23G G64A", "Kd": 6.56}, {"variant": "U29G G34A", "Kd": 7.56}, {"variant": "U29G G34U", "Kd": 5.71}, {"variant": "U29G U41C", "Kd": 67.5}, {"variant": "U29G U41A", "Kd": 78.7}, {"variant": "U29G U41G", "Kd": 5.31}, {"variant": "U23G A31G", "Kd": 6.72}, {"variant": "U23G A31U", "Kd": 6.53}, {"variant": "U23G C66U", "Kd": 6}, {"variant": "U29C A67U", "Kd": 5.08}, {"variant": "U29A", "Kd": 4.54}, {"variant": "U29G", "Kd": 4.93}, {"variant": "U29C", "Kd": 4.9}, {"variant": "U29G C35U", "Kd": 17.1}, {"variant": "U29G C35G", "Kd": 4.89}, {"variant": "C27G", "Kd": 5.01}, {"variant": "C27A", "Kd": 4.28}, {"variant": "C27U", "Kd": 4.14}, {"variant": "U23G G34U", "Kd": 5.63}, {"variant": "U23G G34A", "Kd": 7.56}, {"variant": "U23G A59G", "Kd": 57.5}, {"variant": "C27U U28G", "Kd": 5.03}, {"variant": "U29G C49U", "Kd": 22.4}, {"variant": "U29G A52U", "Kd": 15.5}, {"variant": "U29G A52G", "Kd": 4.39}, {"variant": "A24G G34A", "Kd": 8.56}, {"variant": "U29G C53U", "Kd": 3.72}, {"variant": "U29G C53G", "Kd": 5.71}, {"variant": "U23G A39G", "Kd": 8.65}, {"variant": "U23G A39U", "Kd": 24.8}, {"variant": "U29C A43U", "Kd": 43.4}, {"variant": "U29G G56U", "Kd": 5.44}, {"variant": "U29G G56A", "Kd": 5.64}, {"variant": "A24G G45U", "Kd": 6.64}, {"variant": "U23G C50U", "Kd": 12.6}, {"variant": "U23G C50G", "Kd": 5.73}, {"variant": "U23G C50A", "Kd": 16.7}, {"variant": "U28G", "Kd": 6.24}, {"variant": "U28C", "Kd": 8.26}, {"variant": "U28A", "Kd": 4.43}, {"variant": "U28C G34A", "Kd": 37.6}, {"variant": "A24G U61A", "Kd": 34.7}, {"variant": "A24G U61C", "Kd": 76.4}, {"variant": "A24G U61G", "Kd": 9.98}, {"variant": "A24G C27U", "Kd": 6.16}, {"variant": "C25G U41G", "Kd": 6.42}, {"variant": "U29G A31U", "Kd": 6.06}, {"variant": "U29G A31G", "Kd": 6.61}, {"variant": "U29G G62U", "Kd": 8.12}, {"variant": "U29G G62A", "Kd": 18.7}, {"variant": "U29C U41G", "Kd": 5.09}, {"variant": "U28A U29G", "Kd": 4.82}, {"variant": "U28A U29A", "Kd": 4.14}, {"variant": "A24G U41A", "Kd": 92.9}, {"variant": "A24G U41G", "Kd": 5.63}, {"variant": "G26A U41G", "Kd": 4.19}, {"variant": "C25G U29G", "Kd": 6.18}, {"variant": "U29G G63A", "Kd": 11.4}, {"variant": "U29G G63U", "Kd": 12.4}, {"variant": "U23G C40U", "Kd": 135}, {"variant": "U23G C40G", "Kd": 5.5}, {"variant": "A24G A67G", "Kd": 6.13}, {"variant": "A24G A67U", "Kd": 7.95}, {"variant": "U29G C37U", "Kd": 12.4}, {"variant": "U29G C37A", "Kd": 14.8}, {"variant": "U29G C37G", "Kd": 8.38}, {"variant": "U29A A67U", "Kd": 5.96}, {"variant": "U23G G63A", "Kd": 20.3}]}]}
